Source: ChEMBL document CHEMBL1145061, “New potential uroselective NO-donor alpha1-antagonists” (J Med Chem, 2003)

What was measured:
[1] = molecular target: T1, 5-hydroxytryptamine receptor 1A (Homo sapiens, UniProt P08908); assay: Inhibition of [3H]8-OH-DPAT binding to 5-hydroxytryptamine 1A receptor serotonergic receptor in human HeLa cells; format: cell-based
T1 sequence (P08908 whole entry): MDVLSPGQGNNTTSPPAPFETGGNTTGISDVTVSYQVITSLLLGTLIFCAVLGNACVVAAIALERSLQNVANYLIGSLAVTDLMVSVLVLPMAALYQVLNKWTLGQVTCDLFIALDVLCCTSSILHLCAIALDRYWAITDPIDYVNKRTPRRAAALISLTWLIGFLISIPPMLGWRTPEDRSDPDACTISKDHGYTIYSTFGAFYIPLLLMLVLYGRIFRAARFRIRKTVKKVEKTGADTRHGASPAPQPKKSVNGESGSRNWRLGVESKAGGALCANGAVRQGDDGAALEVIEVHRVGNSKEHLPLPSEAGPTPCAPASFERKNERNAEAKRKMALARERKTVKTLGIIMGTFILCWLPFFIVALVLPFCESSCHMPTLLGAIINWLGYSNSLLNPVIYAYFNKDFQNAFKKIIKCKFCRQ
Procedure, shortened: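 Membranes from HeLa cells expressing the cloned human 5-HT1A receptor, [3H]-8-OH-DPAT competition binding.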

[2] = molecular target: T2, Alpha-1D adrenergic receptor (Homo sapiens, UniProt P25100); assay: Inhibition of [3H]-prazosin binding to cloned human Alpha-1D adrenergic receptor in CHO cells (chinese hamster ovary cells); format: cell-based
T2 sequence (P25100 whole entry): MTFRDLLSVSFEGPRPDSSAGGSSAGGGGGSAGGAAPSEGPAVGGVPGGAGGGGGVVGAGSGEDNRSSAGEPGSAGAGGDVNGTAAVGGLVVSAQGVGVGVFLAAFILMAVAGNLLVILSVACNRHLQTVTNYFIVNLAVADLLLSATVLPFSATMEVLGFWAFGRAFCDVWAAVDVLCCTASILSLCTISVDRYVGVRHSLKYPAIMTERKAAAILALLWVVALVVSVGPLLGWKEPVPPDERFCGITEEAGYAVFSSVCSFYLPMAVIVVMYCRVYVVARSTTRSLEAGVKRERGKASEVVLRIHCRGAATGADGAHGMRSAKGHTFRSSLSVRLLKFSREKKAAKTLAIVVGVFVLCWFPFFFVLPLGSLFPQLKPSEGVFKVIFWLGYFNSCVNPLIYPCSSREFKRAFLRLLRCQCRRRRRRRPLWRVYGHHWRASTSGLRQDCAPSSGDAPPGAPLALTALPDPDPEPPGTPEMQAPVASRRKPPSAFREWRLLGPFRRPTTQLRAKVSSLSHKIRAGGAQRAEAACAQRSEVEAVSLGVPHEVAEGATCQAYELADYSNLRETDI
Procedure, shortened: (§1)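 Membranes from CHO cells expressing cloned human α1a, α1b or α1d subtypes, [3H]prazosin competition binding.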

[3] = molecular target: T3, Alpha-1A adrenergic receptor (Rattus norvegicus, UniProt P43140); assay: Functional Alpha-1A adrenergic receptor antagonistic activity of noradrenaline induced contractions in prostatic portion of rat vas deferens; format: tissue-based; conditions: read-out: pA2 (converted)
T3 sequence (P43140 whole entry): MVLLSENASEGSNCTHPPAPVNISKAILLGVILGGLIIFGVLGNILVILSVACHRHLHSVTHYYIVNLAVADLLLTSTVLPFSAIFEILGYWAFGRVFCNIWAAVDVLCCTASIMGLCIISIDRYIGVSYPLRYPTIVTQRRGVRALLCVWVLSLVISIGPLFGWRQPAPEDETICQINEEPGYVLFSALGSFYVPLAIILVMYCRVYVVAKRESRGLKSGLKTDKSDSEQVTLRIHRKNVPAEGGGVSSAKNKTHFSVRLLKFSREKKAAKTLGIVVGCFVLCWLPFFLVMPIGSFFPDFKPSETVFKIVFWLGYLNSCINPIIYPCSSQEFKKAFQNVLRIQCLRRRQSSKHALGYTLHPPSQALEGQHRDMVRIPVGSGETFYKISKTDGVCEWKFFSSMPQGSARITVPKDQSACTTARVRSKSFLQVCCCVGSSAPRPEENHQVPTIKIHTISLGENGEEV
Procedure, shortened: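 Rat vas deferens, prostatic portion. Cumulative noradrenaline concentration-response curves were run with and without antagonist. pA2 came from 6-14 determinations. Where two antagonist concentrations were used and gave similar pA2, antagonism was taken as competitive; otherwise an apparent pA2 was taken at one concentration. Where NO relaxation appeared, 1 µM ODQ was added at least 10 min before the antagonist.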

[4] = molecular target: T4, Alpha-1A adrenergic receptor (Homo sapiens, UniProt P35348); assay: Inhibition of [3H]prazosin binding to cloned human Alpha-1A adrenergic receptor in CHO cells (chinese hamster ovary cells); format: cell-based; procedure, shortened: as §1
T4 sequence (P35348 whole entry): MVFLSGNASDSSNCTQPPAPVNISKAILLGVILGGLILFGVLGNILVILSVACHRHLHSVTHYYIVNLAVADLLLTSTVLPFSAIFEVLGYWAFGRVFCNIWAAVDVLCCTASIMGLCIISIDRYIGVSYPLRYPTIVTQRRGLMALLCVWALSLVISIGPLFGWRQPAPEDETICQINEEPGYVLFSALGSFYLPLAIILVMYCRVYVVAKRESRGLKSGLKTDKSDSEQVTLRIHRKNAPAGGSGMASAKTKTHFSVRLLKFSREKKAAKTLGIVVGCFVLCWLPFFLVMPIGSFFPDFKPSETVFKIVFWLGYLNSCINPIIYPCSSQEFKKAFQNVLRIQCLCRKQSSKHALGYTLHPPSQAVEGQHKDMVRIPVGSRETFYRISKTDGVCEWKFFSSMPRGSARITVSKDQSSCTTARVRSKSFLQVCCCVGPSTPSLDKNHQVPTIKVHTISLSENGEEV

[5] = molecular target: T5, Adrenergic receptor alpha-2 (Rattus norvegicus, UniProt P22086+P19328+P22909); assay: Inhibition of [3H]- rauwolscine binding to alpha-2 adrenergic receptor in membrane of rat cerebral cortex; format: tissue-based
T5 sequence (P22086 whole entry): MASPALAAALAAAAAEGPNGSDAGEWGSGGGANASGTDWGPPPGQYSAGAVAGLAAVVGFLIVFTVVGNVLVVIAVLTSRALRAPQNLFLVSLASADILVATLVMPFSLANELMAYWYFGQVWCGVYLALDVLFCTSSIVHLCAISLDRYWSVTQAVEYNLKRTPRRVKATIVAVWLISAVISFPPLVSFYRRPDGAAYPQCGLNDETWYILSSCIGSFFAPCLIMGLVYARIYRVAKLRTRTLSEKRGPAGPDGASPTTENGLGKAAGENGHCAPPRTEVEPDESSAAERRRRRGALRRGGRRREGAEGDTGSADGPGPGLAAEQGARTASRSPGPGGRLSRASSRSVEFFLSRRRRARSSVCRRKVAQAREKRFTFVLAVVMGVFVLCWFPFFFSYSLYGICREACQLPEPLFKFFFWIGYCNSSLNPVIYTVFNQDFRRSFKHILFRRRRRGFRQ
T5 sequence (P19328 whole entry): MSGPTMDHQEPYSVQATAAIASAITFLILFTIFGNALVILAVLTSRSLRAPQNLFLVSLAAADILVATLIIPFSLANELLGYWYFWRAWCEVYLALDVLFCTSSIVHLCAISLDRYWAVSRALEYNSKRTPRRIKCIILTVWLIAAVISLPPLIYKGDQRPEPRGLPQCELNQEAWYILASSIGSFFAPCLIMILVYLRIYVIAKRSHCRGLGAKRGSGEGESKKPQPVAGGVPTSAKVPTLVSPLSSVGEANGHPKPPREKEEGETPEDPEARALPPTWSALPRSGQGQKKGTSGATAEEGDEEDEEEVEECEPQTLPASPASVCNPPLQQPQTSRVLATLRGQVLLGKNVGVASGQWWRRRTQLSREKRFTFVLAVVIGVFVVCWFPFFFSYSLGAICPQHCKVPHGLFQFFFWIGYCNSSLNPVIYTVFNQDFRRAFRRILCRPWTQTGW
T5 sequence (P22909 whole entry): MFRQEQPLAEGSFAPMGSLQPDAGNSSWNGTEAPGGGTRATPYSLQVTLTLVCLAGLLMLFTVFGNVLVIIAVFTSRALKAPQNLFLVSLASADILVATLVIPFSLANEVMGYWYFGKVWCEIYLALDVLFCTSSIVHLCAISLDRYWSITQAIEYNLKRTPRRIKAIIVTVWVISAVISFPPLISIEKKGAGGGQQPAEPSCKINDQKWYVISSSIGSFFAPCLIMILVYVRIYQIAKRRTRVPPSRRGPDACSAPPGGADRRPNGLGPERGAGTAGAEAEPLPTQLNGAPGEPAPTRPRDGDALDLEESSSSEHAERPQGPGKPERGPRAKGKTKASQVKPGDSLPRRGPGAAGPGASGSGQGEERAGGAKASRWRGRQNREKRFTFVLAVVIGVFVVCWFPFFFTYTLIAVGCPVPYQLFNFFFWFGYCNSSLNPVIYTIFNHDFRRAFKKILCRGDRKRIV
Procedure, shortened: (§2)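 Native α2 receptors in rat cerebral cortex membranes, competition binding with [3H]rauwolscine.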

[6] = molecular target: T6, Alpha-1B adrenergic receptor (Homo sapiens, UniProt P35368); assay: Inhibition of [3H]prazosin binding to cloned human Alpha-1B adrenergic receptor in CHO cells (chinese hamster ovary cells); format: cell-based; procedure, shortened: as §1
T6 sequence (P35368 whole entry): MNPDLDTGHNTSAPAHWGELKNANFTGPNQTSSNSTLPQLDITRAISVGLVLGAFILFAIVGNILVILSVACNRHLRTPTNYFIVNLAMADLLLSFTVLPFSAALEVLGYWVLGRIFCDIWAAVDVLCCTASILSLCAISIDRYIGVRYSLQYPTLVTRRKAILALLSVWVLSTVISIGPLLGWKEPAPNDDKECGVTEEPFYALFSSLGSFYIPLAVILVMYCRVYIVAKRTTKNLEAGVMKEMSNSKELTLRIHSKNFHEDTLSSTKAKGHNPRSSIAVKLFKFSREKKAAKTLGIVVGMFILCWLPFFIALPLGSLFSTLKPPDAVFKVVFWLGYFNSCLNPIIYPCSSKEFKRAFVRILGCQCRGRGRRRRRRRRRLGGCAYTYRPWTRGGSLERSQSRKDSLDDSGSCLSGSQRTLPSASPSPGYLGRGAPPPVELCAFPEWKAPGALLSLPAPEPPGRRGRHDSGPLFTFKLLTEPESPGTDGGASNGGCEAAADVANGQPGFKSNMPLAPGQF

[7] = Thiol induced NO generation, through griess reaction expressed as % NO2- in presence of 5*10e-4 M L-cysteine
Procedure, shortened: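 Compound in DMSO diluted to 10^-4 M final in 1:1 v/v 50 mM phosphate buffer (pH 7.4)/MeOH containing 5 × 10^-4 M L-cysteine. Held 1 h at 37 °C, then treated with Griess reagent. Nitrite reported as % NO2- (mol/mol).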

[8] = molecular target: T5, Adrenergic receptor alpha-2; assay: Inhibition of [3H]- rauwolscine binding to alpha-2 adrenergic receptor in rat cerebral cortex; format: tissue-based; procedure, shortened: as §2
[9] = molecular target: T6, Alpha-1B adrenergic receptor; assay: Inhibition of [3H]-prazosin binding to cloned human Alpha-1B adrenergic receptor in CHO cells (chinese hamster ovary cells); format: cell-based; procedure, shortened: as §1

For `Cc1c(-c2ccccc2)oc2c(C(=O)NCCCN3CCN(c4ccccc4OCc4no[n+]([O-])c4C)CC3)cccc2c1=O`, the Ki [1] was 1.6 nM, the Ki [2] was 4.2 nM and the Kb [3] was 6.17 nM. For the same compound, the Ki [4] was 0.16 nM, the Ki [5] was 53.5 nM and the Ki [6] was 4.7 nM. For the same compound, the NO2- (mol/mol) [7] was 1.11%.
In the case of `COc1ccccc1N1CCN(CCCNC(=O)c2cccc3c(=O)c(C)c(-c4ccccc4)oc23)CC1` [UPIDOSIN], the Kb [3] is reported as 3.8 nM and the Ki [8] is reported as 33.3 nM.
Work on `Cc1c(-c2ccccc2)oc2c(C(=O)NCCCN3CCN(c4ccccc4OCc4no[n+]([O-])c4C(N)=O)CC3)cccc2c1=O` yielded a Ki [1] of 1.2 nM, a Ki [2] of 20.4 nM and a Kb [3] of 10.7 nM. The Ki [4] was 1.8 nM, the Ki [5] was 359 nM and the Ki [9] was 15.9 nM. For the same compound, the NO2- (mol/mol) [7] was 5.28%.
`Cc1c(-c2ccccc2)oc2c(C(=O)NCCCN3CCN(c4ccccc4OCc4no[n+]([O-])c4C#N)CC3)cccc2c1=O` showed a Ki [1] of 2.2 nM, a Ki [2] of 3.9 nM and a Kb [3] of 34.7 nM. For the same compound, the Ki [4] was 0.73 nM, the Ki [5] was 81.1 nM and the Ki [9] was 6.5 nM. For the same compound, the NO2- (mol/mol) [7] was 32.3%.
In the case of `Cc1c(-c2ccccc2)oc2c(C(=O)NCCCN3CCN(c4ccccc4OCCCO[N+](=O)[O-])CC3)cccc2c1=O`, the Ki [1] is reported as 7.2 nM, the Ki [2] is reported as 3.5 nM and the Kb [3] is reported as 2.29 nM. It also gave a Ki [4] of 0.094 nM, a Ki [5] of 81.8 nM and a Ki [9] of 1.2 nM. The NO2- (mol/mol) [7] was less than 1%.
